# Reference: PubChem BioAssay AID504382 (The Scripps Research Institute Molecular Screening Center, 2011)
# About 460 (18%) of roughly 2,500 compounds were called active. Only a sample is shown. Values without a mark were called inactive.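 The calls were made as follows: active = mean activation above a cutoff of low control average plus 3 SD from the earlier screen (cut at about 12% in these data); inactive = the rest.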
# Test: compound fluorescence interference without thin filaments, confirmation, artefact control for cardiac RTF calcium sensitizer project, biochemical (AID 504382)
# Conditions: IANBD fluorescence interference counterscreen, buffer, EC20 Ca2+; at 7.2 µM; stronger effect = higher value; scaled: EC20 calcium 0, EC100 calcium 100
# Procedure, shortened: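 Medium: MOPS/KCl/MgCl2/EGTA/NTA/DTT buffer, pH 7.2 | Reagent: EC20 calcium, 0.472 mM | Compound dosing: 7.2 µM single dose | Times: 15 min compound exposure at 25 °C | Signal: Fluorescence, 480/540 nm | Measure: Interference relative to controls | Repeats: Triplicate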
row,Structure (SMILES),fluorescence artifact activation
1,CCN(CC)C(=O)C1CCC(CNS(=O)(=O)c2cccc3cccnc23)CC1 (stereo unspecified),-0.02%
2,Oc1[nH]c2ccccc2c1N=Nc1ccc(F)cc1,34.1% (active)
3,CCSC1=NSC2=NC(=O)/C(=C\c3coc4ccccc4c3=O)C(=N)N12,24.5% (active)
4,COc1ccc(/C=C2\CC/C(=C\c3ccc(OC)cc3OC)C2=O)c(OC)c1,9.84%
5,CN1CCc2c(sc3c2C(=O)NC(c2cccs2)N3)C1 (stereo unspecified),0.27%
6,O=C(NCCc1ccccc1)C1CCN(c2ncccn2)CC1,0.16%
7,COc1ccc(N=Cc2c(O)c3ccccc3n2C(C)=O)cc1,1.91%
8,COC(=O)c1ccc(CS(=O)(=O)c2ccc(F)cc2)o1,0.08%
9,O=C1C=C(NCc2ccco2)CC(c2ccc(Cl)cc2)C1 (stereo unspecified),0.31%
10,CCC(C)NC(=O)C1CC(=O)N(CCc2ccc(F)cc2)C1 (stereo unspecified),111% (active)
11,Cc1ccc(S(=O)(=O)N2CCOCC2)cc1NC(=O)CSc1nccn1C,0.07%
12,Cc1cc2c(cc1S(=O)(=O)CCC(=O)NCCc1ccccc1)OCC(=O)N2,11.3%
13,Nc1nc(SCc2cccc(Br)c2)n[nH]1,0.03%
14,O=C1N/C(=C\c2ccc(N3CCOCC3)c(F)c2)C(=O)N1Cc1ccccc1,0.25%
15,Cc1cc(C=C2C(=O)CCCC2=O)c(C)n1-c1ccccc1,0.05%
16,CN(C)c1ccc(/C=N/NC(=O)c2cnc3ccccc3c2)cc1,0.02%
17,COc1ccc(-c2nc(/C=C3\C(C)=Nc4ccccc43)c(O)o2)cc1,1.03%
18,COc1ccccc1C1=NOC(Cn2c(=O)c3c(ncn3C)n(C)c2=O)C1 (stereo unspecified),0.23%
19,CC(CCc1ccc(O)cc1)NCCC(c1ccccc1)c1ccccc1 (stereo unspecified),13.1% (active)
20,OCCNCc1cccc(OCc2ccc(Cl)cc2)c1,61% (active)
21,CC(C)CC[n+]1ccccc1/C=C/c1ccc(N(C)C)cc1,-0.07%
22,O=C(NCc1ccco1)c1cccc2c1C(=O)c1ccc(N3CCCC3)cc1S2(=O)=O,0.41%
23,C[C@H]1CN([C@@H](C)CO)C(=O)Cc2cc(NC(=O)CCC(F)(F)F)ccc2O[C@H]1CN(C)S(C)(=O)=O,0.55%
24,Cc1nccc(-c2cccc(N/N=C(\C#N)C(=O)c3ccccc3)c2)n1,-0.02%
25,CCN(CC)c1ccc(/C=C(\C#N)C(=O)NCc2ccccc2)cc1,13.8% (active)
26,O=C(O)c1cccc2c1-c1c(cccc1[N+](=O)[O-])C2,706% (active)
